Data set [1] deals with T1, P2X purinoceptor 7 (Homo sapiens, UniProt Q99572).
T1 sequence (Q99572 whole entry): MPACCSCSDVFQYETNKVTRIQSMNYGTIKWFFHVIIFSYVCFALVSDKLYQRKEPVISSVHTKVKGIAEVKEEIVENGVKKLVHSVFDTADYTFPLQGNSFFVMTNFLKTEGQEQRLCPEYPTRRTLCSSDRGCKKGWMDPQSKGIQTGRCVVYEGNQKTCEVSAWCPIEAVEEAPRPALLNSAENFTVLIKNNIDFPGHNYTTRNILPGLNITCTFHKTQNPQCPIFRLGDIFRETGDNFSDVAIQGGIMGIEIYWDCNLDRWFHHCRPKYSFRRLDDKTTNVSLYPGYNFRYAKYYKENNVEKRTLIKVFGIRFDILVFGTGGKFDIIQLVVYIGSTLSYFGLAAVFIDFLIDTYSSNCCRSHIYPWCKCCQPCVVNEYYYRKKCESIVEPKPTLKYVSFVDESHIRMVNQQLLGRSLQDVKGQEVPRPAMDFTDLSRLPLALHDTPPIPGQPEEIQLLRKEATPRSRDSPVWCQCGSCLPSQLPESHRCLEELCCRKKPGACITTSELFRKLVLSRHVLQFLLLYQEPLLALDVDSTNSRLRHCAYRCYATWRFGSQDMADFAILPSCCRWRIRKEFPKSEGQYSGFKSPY
Description: Antagonist activity at human P2X7 receptor.

Data set [2] concerns the target T2, P2X purinoceptor 7 (Mus musculus, UniProt Q9Z1M0).
T2 sequence (Q9Z1M0 whole entry): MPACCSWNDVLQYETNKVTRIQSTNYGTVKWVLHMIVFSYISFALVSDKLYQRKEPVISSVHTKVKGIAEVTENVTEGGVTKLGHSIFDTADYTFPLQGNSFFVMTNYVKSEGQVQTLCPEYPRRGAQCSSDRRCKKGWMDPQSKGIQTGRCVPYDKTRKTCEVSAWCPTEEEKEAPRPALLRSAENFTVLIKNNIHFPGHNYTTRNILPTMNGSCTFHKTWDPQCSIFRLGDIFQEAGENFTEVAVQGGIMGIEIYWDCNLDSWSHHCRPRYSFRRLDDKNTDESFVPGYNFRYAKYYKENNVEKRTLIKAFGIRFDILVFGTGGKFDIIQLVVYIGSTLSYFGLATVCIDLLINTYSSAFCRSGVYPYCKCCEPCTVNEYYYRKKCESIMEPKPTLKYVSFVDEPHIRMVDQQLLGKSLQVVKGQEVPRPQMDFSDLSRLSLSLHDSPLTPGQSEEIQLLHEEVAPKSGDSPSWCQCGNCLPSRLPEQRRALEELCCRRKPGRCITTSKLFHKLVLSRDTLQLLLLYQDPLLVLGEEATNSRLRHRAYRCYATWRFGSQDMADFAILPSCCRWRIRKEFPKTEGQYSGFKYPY
Description: Antagonist activity at P2X7 receptor in LPS-primed mouse J774.A1 cells assessed as inhibition of ATP-induced IL-1beta release after 30 mins by ELISA. In kind it is cell-based. The method, boiled down:
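J774.A1 mouse cells stimulated with 5 mM ATP; IL-1β release measured, with IC50 taken from concentration-response data.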
On the technique in general: ELISA stands for enzyme-linked immunosorbent assay.

The target of data set [3] is T3, P2X purinoceptor 7 (Rattus norvegicus) (UniProt Q64663).
T3 sequence (whole entry): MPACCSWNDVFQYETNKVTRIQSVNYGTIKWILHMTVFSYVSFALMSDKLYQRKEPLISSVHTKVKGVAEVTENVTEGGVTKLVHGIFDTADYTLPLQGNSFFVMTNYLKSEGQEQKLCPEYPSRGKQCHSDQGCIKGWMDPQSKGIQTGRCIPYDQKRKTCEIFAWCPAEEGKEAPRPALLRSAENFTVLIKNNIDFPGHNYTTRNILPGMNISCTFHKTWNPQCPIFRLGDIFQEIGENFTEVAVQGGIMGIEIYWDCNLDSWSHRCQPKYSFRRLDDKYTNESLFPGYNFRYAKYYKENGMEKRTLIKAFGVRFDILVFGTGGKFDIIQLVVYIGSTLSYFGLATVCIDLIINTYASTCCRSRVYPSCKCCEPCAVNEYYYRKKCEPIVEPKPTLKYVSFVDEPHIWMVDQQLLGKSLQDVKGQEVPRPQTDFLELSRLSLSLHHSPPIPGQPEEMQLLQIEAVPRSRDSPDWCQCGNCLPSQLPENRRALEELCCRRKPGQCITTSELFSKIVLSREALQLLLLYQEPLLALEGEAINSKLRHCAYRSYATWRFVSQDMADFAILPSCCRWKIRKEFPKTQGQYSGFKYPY
Description: Antagonist activity at P2X7 receptor in neuropathic rat dorsal horn assessed as inhibition of long term potentiation-induced neropathic pain at 20 uM relative to control. To be noted: Dorsal horn of spinal cord. In short, it runs like this:
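Ex vivo spinal cord preparation: LTP-induced pain signalling recorded in the dorsal horn of neuropathic rats. Pregabalin served as the positive control.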

Data set [4] deals with T4, P2X purinoceptor 7 (Homo sapiens) (UniProt Q99572).
T4 sequence (whole entry): T1 sequence (Q99572 whole entry)
Kind of data set: Antagonist activity at recombinant human P2X7 receptor expressed in HEK293 cells assessed as inhibition of BzATP-induced intracellular ethidium bromide uptake at 10 uM after 2 hrs by fluorescence assay. Type of data set: cell-based.

In data set [5] the target is T1, P2X purinoceptor 7. Kind of data set: Antagonist activity at recombinant human P2X7 receptor expressed in HEK293 cells assessed as inhibition of BzATP-induced intracellular ethidium bromide uptake after 2 hrs by fluorescence assay. Type of data set: cell-based. The method, boiled down: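 Human HEK293 cells stably expressing recombinant human P2X7; ethidium accumulation stimulated by BzATP was measured.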

Data set [6] concerns the target T1, P2X purinoceptor 7. Description: Antagonist activity at P2X7 receptor in LPS/IFN-gamma-differentiated human THP1 cells assessed as inhibition of BzATP-induced IL-1beta release preincubated for 30 mins followed by BzATP induction measured after 30 mins by ELISA. In kind it is cell-based, THP-1. The method, boiled down: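 Human THP-1 monocytes, LPS-primed, stimulated with BzATP; IL-1β release measured by ELISA. Active compounds were screened at 1 µM, and full concentration-response curves were run to obtain IC50.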

For data set [7], the target named is T4, P2X purinoceptor 7 (Homo sapiens). Description: Antagonist activity at P2X7 receptor in LPS/IFN-gamma-differentiated human THP1 cells assessed as inhibition of BzATP-induced IL-1beta release at 1 uM preincubated for 30 mins followed by BzATP induction measured after 30 mins by ELISA relative to control. In kind it is cell-based. Conditions: THP-1. The method, boiled down:
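LPS-primed THP-1 human monocytes were stimulated with BzATP, and IL-1β release was measured by ELISA. Test compound was given at a single concentration of 1 µM, and results are expressed as percent inhibition of BzATP-induced IL-1β release.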

The nature of data set [8]: Half life in rat at 10 mg/kg, ip. In kind it is ADME, organism-based. Details: dose 10 mg/kg, route intraperitoneal. Conditions: in vivo.
The nature of data set [9]: Cmax in rat at 10 mg/kg, ip. In kind it is ADME, organism-based. To be noted: in vivo. Details: dose 10 mg/kg, route intraperitoneal. The method, boiled down:
(§1)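 Rats dosed 10 mg/kg intraperitoneally; plasma concentrations were measured, and absolute bioavailability was calculated relative to intravenous dosing.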

Data set [10] in a line: Terminal half life in rat at 20 mg/kg, iv. Details: dose 20 mg/kg, route intravenous. Type of data set: ADME, organism-based. To be noted: in vivo, read-out: beta t1/2. The method, boiled down: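 Rats dosed intravenously; mean terminal half-life was derived from the plasma concentration decline.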
A short description of data set [11]: Bioavailability in rat at 10 mg/kg, ip. To be noted: in vivo. Type of data set: ADME, organism-based. In short, it runs like this: as §1
The nature of data set [12]: AUClast in rat at 20 mg/kg, iv. Type of data set: ADME, organism-based. Details: time 0 - last, dose 20 mg/kg, route intravenous. To be noted: plasma. In short, it runs like this: (§2)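 Rats were dosed with the test agent intraperitoneally or by intravenous injection. Drug levels were followed in plasma over time after dosing. Intravenous and intraperitoneal exposures were compared to give absolute bioavailability.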

Data set [13] in a line: AUClast in rat at 10 mg/kg, ip. Type of data set: ADME, organism-based. Details: time 0 - last, dose 10 mg/kg, route intraperitoneal. Conditions: plasma. The method, boiled down: as §2

pIC50: −log10 of the molar value. Active and inactive are the calls of the source. The calls are words filed in the database; no cut-off is given here. Some results are limits rather than exact numbers.

`O=C([C@@H]1Cc2ccc(OS(=O)(=O)c3cccc4cnccc34)cc2CN1S(=O)(=O)c1cccc2cnccc12)N1CCN(c2ccccc2)CC1`: at P2X purinoceptor 7 [1], the pIC50 was greater than 6.00.

For the compound `CC(C)(C)OC(=O)N1CCN(C(=O)[C@H](Cc2ccc(OS(=O)(=O)c3cccc4cnccc34)cc2)NS(=O)(=O)c2cccc3cnccc23)CC1`, on P2X purinoceptor 7 [1], the pIC50 is 7.39.

In the case of `O=C(NCC12CC3CC(CC(C3)C1)C2)c1cc(CCCNCCCO)ccc1Cl`, the pIC50 at P2X purinoceptor 7 [2] is less than 4.22.

`O=C(N[C@@H](Cc1ccc(OS(=O)(=O)c2ccc([N+](=O)[O-])cc2)cc1)C(=O)N1CCN(C(=O)c2ccccc2)CC1)OCc1ccccc1` had a pIC50 at P2X purinoceptor 7 [1] of 7.47.

Consider `CC(C)C[C@H](CN)CC(=O)O`, for which, in [3], the inhibition stood at 31%.

As to `O=C1NC(=O)[C@H](Cc2ccc(OS(=O)(=O)c3cccc4cnccc34)cc2)N1`, the inhibition result in data set [4] is “inactive”.

With `O=C1NC(=O)N(C2CCN(C(=O)C34CC5CC(CC3C5)C4)CC2)C1Cc1ccc(OS(=O)(=O)c2cccc3cnccc23)cc1` (racemic), the pIC50 was 7.16 at P2X purinoceptor 7 [5] and 7.31 on P2X purinoceptor 7 [6]. In data set [7], the inhibition is greater than 95%.

With `O=C1NC(=O)N(C2CCN(C(=O)CC3CC4CCC3C4)CC2)C1Cc1ccc(OS(=O)(=O)c2cccc3cnccc23)cc1` (racemic), the negative logarithm of the IC50 (pIC50) at P2X purinoceptor 7 [5] was 6.96; at P2X purinoceptor 7 [6] it was 7.54. Further, the inhibition in data set [7] was greater than 95%.

As to `O=C1NC(=O)N(C2CCN(C(=O)c3ccc(Cl)c(C(F)(F)F)c3)CC2)C1Cc1ccc(OS(=O)(=O)c2cccc3cnccc23)cc1` (racemic), the pIC50 is 7.15 on P2X purinoceptor 7 [5], 4.93 on P2X purinoceptor 7 [2] and 7.30 on P2X purinoceptor 7 [6]. Moreover, the half-life in data set [8] was determined as 2.15 h; in data set [10], 1.29 h. In data set [9], the Cmax was 400 ng/mL. Also, in data set [11], the bioavailability was determined as 86%. Further, the AUC(0-t) in data set [12] is 3530 ng·h/mL; in data set [13], 1520 ng·h/mL.

Turning to `O=C1NC(=O)N(C2CCN(C(=O)C34CC5CC(CC(C5)C3)C4)CC2)C1c1ccc(OS(=O)(=O)c2cccc3cnccc23)cc1` (racemic), the inhibition in [4] is 48%.

Take `O=C1NC(=O)N(C2CCN(C(=O)CC34CC5CC(CC(C5)C3)C4)CC2)C1c1ccc(OS(=O)(=O)c2cccc3cnccc23)cc1` (racemic): in data set [4], the inhibition came to 46%.

Consider `O=C1NC(=O)N(C2CCN(C(=O)c3ccc(Cl)c(C(F)(F)F)c3)CC2)C1c1ccc(OS(=O)(=O)c2cccc3cnccc23)cc1` (racemic), for which, in data set [4], the inhibition stood at 30%.

Take `O=C1NC(=O)N(C2CCNCC2)C1Cc1ccc(OS(=O)(=O)c2cccc3cnccc23)cc1` (racemic): in data set [4], the inhibition result is “inactive”.

For the compound `O=C1NC(=O)N(CC2CCNCC2)C1Cc1ccc(OS(=O)(=O)c2cccc3cnccc23)cc1` (racemic), the inhibition entry in data set [4] is “inactive”.

For orientation: pIC50 means the negative decadic logarithm of the IC50, by convention in mol/L. As usually defined, the inhibition is the change of the read-out against control, counted positive when it falls. The term Cmax denotes the maximum level reached in the sampled fluid or tissue. What is called bioavailability is dose-corrected exposure relative to a reference, in per cent. Usually AUC(0-t) stands for the area under the concentration-time curve up to a stated or last time point.

(Values after ChEMBL document CHEMBL3414458, “Discovery of novel 2,5-dioxoimidazolidine-based P2X(7) receptor antagonists as constrained analogues of KN62” (J Med Chem, 2015).)
